# Results published in ChEMBL document CHEMBL4706729, “Discovery of the First Orally Available, Selective K1.1 Inhibitor: In Vitro and In Vivo Activity of an Oxadiazole Series” (ACS Med Chem Lett, 2021).
# Columns and labels:
# [1] = Free drug concentration in wildtype CD-1 mouse brain at 150 mg/kg, sc; conditions: in vivo
# [2] = Oral bioavailability in CD-1 mouse at 30 mg/kg; type: ADME, organism-based; conditions: in vivo
# [3] = Half life in CD-1 mouse at 0.5 mg/kg, iv; type: ADME, organism-based; conditions: in vivo
# In short: (§1)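 CD-1 mice given a single 0.5 mg/kg IV dose in 10% DMSO, 10% Solutol, 80% water. Clearance, Vdss and half-life derived from plasma concentration–time data.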
# [4] = Clearance in CD-1 mouse at 0.5 mg/kg, iv; type: ADME, organism-based; conditions: in vivo
# In short: as §1
# [5] = Free drug concentration in mouse brain harboring Kcnt1 L/L mutant at 30 mg/kg, sc; type: ADME, organism-based; conditions: in vivo
# [6] = Volume of distribution at steady state in CD-1 mouse at 0.5 mg/kg, iv; type: ADME, organism-based; conditions: in vivo, read-out: Vdss
# In short: as §1
# [7] = Metabolic stability in human liver microsomes assessed as intrinsic clearance
# [8] = Lipophilicity, log D of compound; type: physicochemical; conditions: octanol/water
CLint [7],logD [8],Compound,other results
< 9.6 µL/min/mg,3.6,C[C@H](NC(=O)c1cc(C(F)(F)F)nn1C)c1nc(-c2ccnc(C(F)(F)F)c2)no1,Drug uptake [1]: 1204 nM; bioavailability [2]: 100%; half-life [3]: > 20 h; clearance [4]: 2 mL/min/kg; Drug uptake(free) [5]: 270 nM; Vd [6]: 1.88 L/kg
10 µL/min/mg,4.4,COc1cc(-c2noc([C@H](C)NC(=O)c3cc(C(F)(F)F)nn3C)n2)cc(C)n1,
< 9.6 µL/min/mg,3,COCc1cc(-c2noc([C@H](C)NC(=O)c3cc(C(F)(F)F)nn3C)n2)ccn1,
< 9.6 µL/min/mg,3.4,C[C@H](NC(=O)c1cc(C(F)(F)F)nn1C)c1nc(-c2ccnc(C(F)F)c2)no1,
< 9.6 µL/min/mg,4.1,C[C@H](NC(=O)c1cc(C(F)(F)F)nn1C)c1nc(-c2ccnc(C3CC3)c2)no1,
21 µL/min/mg,3.8,COC(C)(C)c1cc(-c2noc([C@H](C)NC(=O)c3cc(C(F)(F)F)nn3C)n2)ccn1,
48 µL/min/mg,4.2,C[C@H](NC(=O)c1cc(C(F)(F)F)nn1C)c1nc(-c2ccnc(N3CCCC3)c2)no1,
< 9.6 µL/min/mg,3.3,Cc1cc(-c2noc([C@H](C)NC(=O)c3cc(C(F)(F)F)nn3C)n2)ccn1,
< 9.6 µL/min/mg,3.4,COc1cc(-c2noc([C@H](C)NC(=O)c3cc(C(F)(F)F)nn3C)n2)ccn1,
28 µL/min/mg,3.4,CNc1cc(-c2noc([C@H](C)NC(=O)c3cc(C(F)(F)F)nn3C)n2)ccn1,
56 µL/min/mg,3.9,C[C@H](NC(=O)c1cc(C(F)(F)F)nn1C)c1nc(-c2ccnc(N(C)C)c2)no1,
